High-throughput results deposited in PubChem BioAssay by several laboratories.
An excerpt weighted towards active compounds, which were near 4.9% of everything screened.
NF-kB expr up = activators of NF-kB expression in neurons, primary screen, cell-based, HTS; human neuronal cells, NF-kB reporter expression; stronger effect = higher value; fold change at 12.5 µM; 190,000 compounds, 1.6% hits; in the data active = fold change above about 3.3
STAT3 activator = IL-6 driven STAT3 reporter potentiators, primary screen, U3A cells, luciferase, luminescence, MLSCN library | IL-6 STAT3-luciferase reporter; 100% = signal with IL-6 EC80 alone | 190,000 compounds, 0.91% hits | activation (% of control), % at 5.6 µM | AID 871, 2007;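 active = activation above the screen-wide mean of compound activation plus 3 SD, cut at about 130% in these data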;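 note: 0% = background luminescence of wells with medium and substrate only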
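system = STAT3-luciferase reporter U3A cells | reagent = IL-6 stimulus at 33 ng/mL final | timing = 1 h compound pre-exposure, 6 h IL-6 stimulation, 37 °C | measured by = luminescence | evaluation = % activation versus median of IL-6-stimulated wells | control set = IL-6-only wells as 100% reference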
APP 5'UTR act = activators of APP 5'UTR luciferase reporter, primary screen, SH-SY5Y cells; 190,000 compounds, 1% hits; activation, % at 2 µM; SH-SY5Y APP 5'UTR luciferase reporter, luminescence; zero percent = DMSO vehicle wells;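 active = activation above a set limit, based on mean plus 3 SD of controls, cut at about 140% in these data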
STAT1 blocker = STAT1 signaling inhibitors, primary screen, cell-based, HTS, luciferase reporter; NIH 3T3 STAT1-luciferase reporter, IFN-gamma, luminescence; inhibition, % at 5.5 µM; 200,000 compounds, 0.35% hits; AID 920, 2007;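 active = inhibition above a set limit, the mean inhibition across all tested compounds plus 3 SD, cut at about 34% in these data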;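 note: 0% = IFN-gamma with DMSO and 100% = IFN-gamma with 300 µM nifuroxazide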
STAT3 inh = IL-6 driven STAT3 reporter inhibitors, primary screen, U3A cells, luciferase, luminescence, MLSCN library; IL-6 STAT3-luciferase reporter; host cell line lacks STAT1; inhibition, % at 5.5 µM; 190,000 compounds, 0.89% hits; AID 862, 2007;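 active = inhibition above the mean inhibition across all screened compounds plus 3 SD, cut at about 44% in these data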;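 note: 0% = DMSO only wells and 100% = 100 µM nifuroxazide control wells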
STAT1 act = STAT1 signaling activators, primary screen, cell-based, HTS, luciferase reporter; NIH 3T3 STAT1-luciferase reporter, IFN-gamma, luminescence; 100% = IFN-gamma alone, no compound; activation (% of control), % at 5.5 µM; 200,000 compounds, 2.6% hits; AID 932, 2007;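 active = activation above the screen-wide mean activation plus 3 SD, cut at about 130% in these data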;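 note: raw ratio to IFN-gamma control signal so 100% means no change and 0% no light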
An asterisk follows results filed as active; . = not tested or not shown.

SMILES | NF-kB expr up | STAT3 activator | APP 5'UTR act | STAT1 blocker | STAT3 inh | STAT1 act
O=C(Nc1cccc([N+](=O)[O-])c1)c1[nH]ncc1Cl | 2.6 | 89 | 112 | -38 | 16 | 134*
Cc1ccc(C(=O)Nc2ncc(C)s2)o1 | 3 | 93 | 30 | -41 | 9 | 135*
O=C(CCn1c(=S)oc2ccccc21)Nc1cccc(O)c1 | 0.87 | 100 | 16 | 1 | 11 | 98
Oc1ccc(N2CCN(C(=S)NCCc3ccccc3)CC2)cc1 | 4.7* | 98 | -1 | 15 | 14 | 87
c1cnc(SCCOc2ccc3c(c2)CCC3)nc1 | 7.2* | 99 | . | -55 | 2 | 150*
CCOC(=O)c1cc2cc3ccccc3cc2[nH]1 | 3.4* | 114 | 118 | -41 | -13 | 136*
Nc1nc2ccccc2n1C(=O)CCc1ccccc1 | 2.6 | 94 | 49 | -40 | 10 | 136*
COc1cc(/C=N/NC(=S)Nc2cccc(C(=O)O)c2)ccc1O | 1.2 | 16 | -12 | 71* | 97* | 36
CCN1C=CC(=C2C(=O)c3ccccc3C2=O)C=C1 | 0.24 | 12 | -70 | 88* | 109* | 20
Cc1cc(C)cc(OCC(=O)OCc2nnc(-c3ccccc3)o2)c1 | 1.1 | 99 | 9 | -1 | 10 | 99
O=C(NCC1OCCCN1S(=O)(=O)c1cc(F)ccc1F)C(=O)NC1CCCCC1 (configuration not stated) | 1 | 107 | 25 | 1 | -3 | 99
COc1ccc(-c2nc3ccccc3s2)cc1 | 3.2 | 27 | 169* | 73* | 85* | 33
COc1coc(/C=C/C(=O)O)cc1=O | 1 | 101 | 7 | -4 | 3 | 104
Cc1cc(NC(=O)COC(=O)c2cccc(OCc3ccccc3)c2)no1 | 1.2 | 111 | -6 | -6 | -10 | 105
CCCCCCNC1=NCCS1 | 1 | 101 | 2 | 1 | 0 | 100
Cc1c(/C=C/C(=O)c2ccccc2O)cnn1C | 3.9* | 112 | 91 | -14 | -9 | 112
N/C(=N\OC(=O)c1ccccc1[N+](=O)[O-])c1ccccn1 | 3.9* | 94 | 104 | 6 | 18 | 94
N#C/C(=C1/CCCCCN1)c1nc2ccccc2[nH]1 | 2 | 108 | 10 | -33 | 1 | 130*
CCOc1ccc(NC(=S)Nc2ccc(OCC)cc2)cc1 | 0.92 | 97 | 0 | 2 | 8 | 97
COc1ccccc1C(=O)NNC(=O)c1ccc(F)cc1 | 2.3 | 112 | 15 | -23 | -14 | 120
S=c1[nH]nc(-c2cc(-c3ccco3)[nH]n2)n1-c1ccccc1 | 1.1 | 96 | -9 | 1 | 9 | 100
O=[N+]([O-])c1ccc(N2CCC(O)CC2)nc1 | 1 | 102 | -4 | 5 | -5 | 96
C/C(=C\C(=S)Nc1ccccc1)Nc1ccc2ccccc2c1 | 1.4 | 122 | 13 | -6 | -21 | 106
Fc1ccc(-c2csc(/C=C/c3ccc4c(c3)OCO4)n2)cc1 | 1.4 | 93 | 2 | -9 | 11 | 108
O=C(NC(=S)Nc1ccc(N2CCOCC2)c(Cl)c1)c1cncc(Br)c1 | 0.91 | 92 | 6 | 12 | 12 | 89
SMILES | NF-kB expr up | STAT3 activator | APP 5'UTR act | STAT1 blocker | STAT3 inh | STAT1 act
Cc1ccc(/C=C/C(=O)Nc2cc(C)on2)cc1 | 2.4 | 90 | 46 | -36 | 15 | 133*
COc1cc(OC)cc(C(C(=O)NC2CCCCC2)N(C(=O)c2ccno2)c2ccccc2)c1 (configuration not stated) | 1.3 | 98 | -3 | -5 | 4 | 105
Cc1cc(NC(=O)CSc2nc3c(cc2C#N)CCCC3)no1 | 2.4 | 95 | 207* | -43 | 10 | 138*
Cc1nn(Cc2ccccc2)c(Cl)c1/C=C/C(=O)OCC(=O)N(C)C1CCS(=O)(=O)C1 (configuration not stated) | 1.3 | 94 | 7 | -4 | 8 | 105
O=C(Nc1ccc(S(=O)(=O)N2CCCCCC2)cc1)c1ccco1 | 3.8* | 106 | 26 | -15 | -3 | 113
COc1cc(C(=O)OCC(=O)c2c(N)n(C)c(=O)n(C)c2=O)ccc1OCCC(C)C | 1.1 | 96 | -5 | -2 | 12 | 102
O=c1[nH]c(N/N=C/c2ccc(O)cc2)nc2ccccc12 | 2.9 | 92 | 134 | -49 | 12 | 144*
Cc1ccc(/C=C/C(=O)OCC(=O)Nc2cccc(S(=O)(=O)N(C)C)c2)o1 | 1 | 104 | 7 | -6 | 5 | 105
O=C(COc1ccccc1)Nc1nc2ccccc2[nH]1 | 2.6 | 76 | 56 | -31 | 31 | 129*
Nc1ccc(NC(=O)NC2CCCCC2)cc1 | 1.4 | 95 | 4 | -16 | 12 | 115
CC(=O)Nc1ccc2c(c1)OCCO2 | 1.1 | 102 | 2 | -2 | 2 | 102
Cc1ccsc1/C=C1\CCC(C2CCCC2)C1=O (configuration not stated) | 5.9* | 82 | 202* | -45 | 24 | 140*
COc1cccc(NC2SC(=O)N(c3ccccc3)C2=O)c1 (configuration not stated) | 4.1* | 111 | 14 | -17 | -13 | 117
N/C(=N\OC(=O)c1ccccc1)c1ccccn1 | 0.99 | 41 | 150* | 71* | 72* | 33
COc1ccc(-c2nnc(-c3ccc(N)cc3)o2)cc1 | 5.7* | 97 | 79 | -43 | 7 | 140*
C=CCNC(=O)c1c(Br)cnn1-c1ccc(C)cc1 | 3 | 108 | 76 | -55 | -4 | 147*
COc1ccc([N+](=O)[O-])cc1NC(=O)c1cn(-c2ccc(C)c(C)c2)c(=O)c2ccccc12 | 1 | 101 | -25 | -2 | -1 | 101
O=C(COC(=O)c1ccc(Br)cc1)Nc1ccccc1Br | 1 | 103 | 6 | 0 | 1 | 99
CS(=O)(=O)Cc1nc2ccccc2oc1=O | 4.7* | 115 | -12 | 6 | -12 | 95
CN(C)c1cccc(-c2nnc(SCCCC#N)o2)c1 | 3.1 | 93 | 154* | -23 | 19 | 121
Cc1cc(C(=O)Nc2cnc3ccccc3c2)ccc1[N+](=O)[O-] | 2.2 | 80 | 204* | -40 | 29 | 137*
COc1cccc(NC(=O)C(c2ccccc2)N2CCNC(=O)C2)c1 (configuration not stated) | 1.5 | 110 | 21 | 4 | -8 | 94
Cn1cc(Br)c(C(=O)Nc2nccs2)n1 | 1.3 | 106 | 11 | -1 | -2 | 101
Cc1cccc(Oc2nc(CN3CCOCC3)nc3sc4c(c23)CCCC4)c1 | 0.9 | 93 | -12 | 1 | 11 | 99
CCc1c(C)nc(N)c(C#N)c1-c1ccccc1 | 1.5 | 103 | 7 | 12 | -1 | 89
